{"source": "paper PMC9279713", "about": "(Acta Pharmaceutica Sinica. B, 2021)", "key": {"[1]": {"system": "HCT116 and CT26 cells", "experiment": "Immunogenic cell death: immunofluorescence of CRT and HMGB1", "type": "cell-based", "conditions": "100 nmol/L"}, "[2]": {"system": "CT26, HCT116 and SW620 cells", "experiment": "Western blotting of HIF-1α, PD-L1, HMGA1, p-Erk and p-Akt expression", "type": "cell-based", "outline": "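Cells were exposed to a range of test compound concentrations and then lysed in RIPA buffer containing 1% protease and 2% phosphatase inhibitors. Total lysate (20 μg protein per lane) was run on SDS-PAGE and transferred to PVDF. Membranes were blocked in 5% milk/TBST, incubated with primary antibodies overnight at 4 °C, then with an HRP-labelled secondary antibody for 2 h at room temperature.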"}}}
{"substance": "deoxybouvardin [RA-V]", "values": [{"measurement": "ICD effect: pre-apoptotic CRT exposure to membrane surface", "setting": "[1]", "result": "failed to elicit significant pre-apoptotic CRT exposure"}, {"measurement": "HMGA1 expression", "setting": "[2]; CT26, HCT116 and SW620 cells", "result": "inhibited significantly"}, {"measurement": "p-Akt and p-Erk expression", "setting": "[2]; CT26, HCT116 and SW620 cells", "result": "decreased"}, {"measurement": "PD-L1 expression", "setting": "[2]; CT26 cells, different concentrations", "result": "down-regulated PD-L1 expression remarkably"}]}
